The nature of assay [1]: inhibitors of TNFa-induced NFkB p65 translocation, primary screen, imaging, HUVEC, MLSMR starter and 10KST1 sets (AID 438;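 active = inhibition above 20% together with a positive visual image hit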;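 note: compound added about 3h40 before a 20 min TNFalpha stimulation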;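 for inhibition: signal is the nuclear over cytoplasmic p65 intensity ratio per well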). Particulars: HUVEC TNFa-induced p65 nuclear translocation; cell count: measured here: nuclei count (cytotoxicity indicator), at 2.08 µM; inhibition: at 2 µM, stronger effect = higher value, 0% TNFa-plus-vehicle, 100% no-TNFa wells.
Assay [2] is described as follows: inhibitors of mutant huntingtin aggregation, primary screen, imaging, exon1htt(103Q)mCFP cells, high-content imaging (AID 483;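 active = visual image review flags a hit and inhibition of aggregation exceeds 20%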;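 note: compound exposure lasted 3 days before fixation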;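 for nuclei count: percent of the per-plate median nuclei count of sample wells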). To be noted: exon1htt(103Q)mCFP cell line, aggregate imaging, at 2 µM; inhibition of aggregation: stronger effect = higher value; nuclei count: measured here: cell count, toxicity.
Assay [3] is described as follows: inhibitors of E-selectin induction by TNFa, primary screen, imaging, HUVEC, immunofluorescence, MLSMR starter and 10KST1 sets (AID 487).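 For inhibition: signal is fraction of cell area covered by stained E-selectin grains.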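 For nuclei count: 100% = median nuclei count of all wells on the same plate.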 Particulars: HUVEC TNFalpha-induced E-selectin immunofluorescence imaging, at 2 µM; inhibition: stronger effect = higher value; nuclei count: measured here: cell number, toxicity.
The target in assay [4] is Voltage-gated potassium channel subunit beta-2 (Rattus norvegicus) (UniProt P62483). Briefly: KvBeta enzyme negative modulators, primary screen, biochemical, NADPH fluorescence (AID 622;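 active = fluorescence slope higher than the sample average by over 3 SD, cut at about -0.22 in these data, passing the limit was not always enough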;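 note: slope of raw intensity against log time taken from 70 to 1610 s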). To be noted: recombinant KvBeta, 4-cyanobenzaldehyde reduction, at 10 µM, stronger effect = higher value.
The target is the same in assay [5]. Briefly: KvBeta positive modulators, primary screen, biochemical, NADPH fluorescence (AID 623;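 active = NADPH fluorescence slope more negative than the mean of all samples by about 3 SD, 99.7% confidence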;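 note: fluorescence intensity change per second fitted from 20 to 320 s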). Particulars: Recombinant KvBeta, NADPH fluorescence decrease slope, 10 min; at 10 µM; stronger effect = lower value.
The target of assay [6] is Muscarinic acetylcholine receptor M4 (Homo sapiens) (UniProt P08173). Briefly: compounds altering M4/GIRK thallium flux, either direction, primary screen, M4 allosteric agonist project, cell-based, HEK293 M4/GIRK, BTC-AM (AID 625;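 active = fluorescence slope after compound addition differing from the mean of all tested samples at 99.7% confidence, mostly higher but some lower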;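 note: thallium influx through GIRK channels coupled to M4 in HEK293 cells with BTC-AM dye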). To be noted: at 10 µM, actives lie on both sides. In short, it runs like this:
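System: HEK293 cells with M4 receptor and GIRK channels | Incubation: Cells overnight at 37 °C, BTC-AM loading 1 h, reads 2 min total | Technique: Kinetic BTC-AM fluorescence sampled at 1 Hz, 10 s pre-addition baseline | Measure: Post-addition slope, 15–24 s, of baseline-normalized fluorescence | Control set: Carbachol positive, DMSO negative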

Assay [7] in a line: inhibitors of Sendai virus-induced IRF3 signaling, primary screen, TLR/RLR signaling modifier project, cell-based, Sendai virus stimulus, luciferase, 10K MLSCN set (AID 602276;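 active = inhibition at or above 50% at 10 µM; inactive = inhibition below 50%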;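 note: firefly luciferase from ISG56 promoter only with Renilla not read in this screen; 0% = Sendai virus plus DMSO and 100% = medium plus DMSO without virus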). To be noted: HEK293 RL24 IRF3 luciferase reporter, at 10 µM, stronger effect = higher value.
Assay [8] is described as follows: inhibitors of poly I:C-induced TLR3 signaling, primary screen, cell-based, poly I:C stimulus, luciferase, 10K MLSCN set (AID 602277;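 active = inhibition of the reporter signal at or above 50%; inactive = inhibition below 50%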). To be noted: HEK293-TLR3 RL24 IRF3 luciferase reporter, at 10 µM, stronger effect = higher value. For orientation: A reporter such as luciferase makes a cellular process visible.

Experimental findings from PubChem BioAssay are described below.

Molecules are shown by their SMILES. Calls of active or inactive are those of the source.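 Rule for the calls, unless noted: active = visually confirmed hit in the image check and inhibition above 20%; inconclusive = visually confirmed hit but inhibition not above 20%; inactive = no visual hit in the image check.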

As a reminder, the inhibition is the relative decrease from the control value, in per cent.

Sequence of Muscarinic acetylcholine receptor M4 (Homo sapiens) (P08173 whole entry, looked up): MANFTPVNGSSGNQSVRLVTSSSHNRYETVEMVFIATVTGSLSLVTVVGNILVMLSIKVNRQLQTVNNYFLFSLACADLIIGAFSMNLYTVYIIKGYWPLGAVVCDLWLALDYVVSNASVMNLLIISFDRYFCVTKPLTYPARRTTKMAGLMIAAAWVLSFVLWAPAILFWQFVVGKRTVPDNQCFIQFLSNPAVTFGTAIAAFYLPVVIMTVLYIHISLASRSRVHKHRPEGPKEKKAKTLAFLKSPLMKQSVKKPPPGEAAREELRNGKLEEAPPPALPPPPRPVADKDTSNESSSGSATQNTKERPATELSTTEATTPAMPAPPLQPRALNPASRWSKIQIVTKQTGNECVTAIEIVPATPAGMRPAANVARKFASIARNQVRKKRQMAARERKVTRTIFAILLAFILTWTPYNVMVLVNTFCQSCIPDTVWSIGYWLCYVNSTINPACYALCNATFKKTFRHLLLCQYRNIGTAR
Sequence of Voltage-gated potassium channel subunit beta-2 (Rattus norvegicus) (P62483 whole entry, looked up): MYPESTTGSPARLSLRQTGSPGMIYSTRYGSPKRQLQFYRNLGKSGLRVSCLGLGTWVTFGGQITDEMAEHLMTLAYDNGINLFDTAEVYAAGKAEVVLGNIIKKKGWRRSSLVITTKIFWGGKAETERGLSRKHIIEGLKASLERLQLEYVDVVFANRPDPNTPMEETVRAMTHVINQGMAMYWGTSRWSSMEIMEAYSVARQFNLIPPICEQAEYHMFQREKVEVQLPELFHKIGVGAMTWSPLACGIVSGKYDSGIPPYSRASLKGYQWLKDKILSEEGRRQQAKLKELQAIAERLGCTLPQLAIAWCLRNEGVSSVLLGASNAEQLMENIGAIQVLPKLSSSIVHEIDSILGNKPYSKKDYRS

Consider `CCc1nc2c(cnn2-c2ccc(Cl)cc2)c(=O)n1-c1ccc2c(c1)OCCO2`, for which, in assay [1], the cell count turned out to be 706. In addition, the inhibition in assay [1] was -7.7% (inactive); in assay [3] it was -49.7% (inactive); in assay [7], 3.09% (inactive); in assay [8], -2.86% (inactive). Also, the inhibition of aggregation in assay [2] was -5.1% (inactive). The values for the nuclei count in assay [2] and in assay [3] were 120% and 122%, respectively. For the same compound, the fluorescence slope in assay [4] is -0.543 (inactive); in assay [6], 0.00631 (inactive). In assay [5], the NADPH fluorescence slope is -1.7e-05 (inactive).
Consider `CC(=O)c1cccc(NC(=O)N2CCCC2C(=O)NCc2ccc(C)cc2)c1` (centres undefined), for which the cell count in assay [1] was 537. Also, the inhibition was -4.9% (inactive) in assay [1], -6.3% (inactive) in assay [3], 14.1% (inactive) in assay [7] and 23.1% (inactive) in assay [8]. For the same compound, the inhibition of aggregation in assay [2] is 6.2% (inactive). For the same compound, the nuclei count in assay [2] turned out to be 102%; in assay [3] it was 120%. For the same compound, the values for the fluorescence slope in assay [4] and in assay [6] were -0.216 (inactive) and 0.00664 (inactive), respectively. The NADPH fluorescence slope in assay [5] is -5.5e-06 (inactive).
As for `COc1cccc(N2CCN(c3c4c(nc5ncnn35)CCC4)CC2)c1`, the cell count in assay [1] turned out to be 468. The inhibition was 17.4% (inactive) in assay [1], 2.7% (inactive) in assay [3], 0.933% (inactive) in assay [7] and -39.1% (inactive) in assay [8]. Moreover, in assay [2], the inhibition of aggregation was -4.1% (inactive). In addition, the nuclei count was 102% in assay [2] and 109% in assay [3]. For the same compound, the fluorescence slope was -0.558 (inactive) in assay [4] and 0.00591 (inactive) in assay [6]. Moreover, the NADPH fluorescence slope in assay [5] was -5.9e-05 (inactive).
Take `Cc1ccccc1C(=O)NC1CCN(CC(=O)Nc2nccs2)CC1`: in assay [1], the cell count is 608. In addition, the inhibition in assay [1] is -39.8% (inactive); in assay [3] it was -37.1% (inactive); in assay [7] it was 9.51% (inactive); in assay [8] it was 14.2% (inactive). For the same compound, the inhibition of aggregation in assay [2] is 8.2% (inactive). The nuclei count in assay [2] is 111%; in assay [3] it was 109%. For the same compound, the fluorescence slope in assay [4] is -0.476 (inactive); in assay [6], 0.00698 (inactive). In addition, in assay [5], the NADPH fluorescence slope was 7.7e-05 (inactive).
On to `CCSc1oc(-c2ccco2)nc1S(=O)(=O)c1ccccc1`, for which the cell count in assay [1] stood at 584. For the same compound, the inhibition in assay [1] is -7.9% (inactive); in assay [3] it was 4.3% (inactive); in assay [7], -7.74% (inactive); in assay [8], -0.253% (inactive). Also, in assay [2], the inhibition of aggregation is -18% (inactive). The nuclei count in assay [2] was determined as 107%; in assay [3] it was 105%. The fluorescence slope was -0.316 (inactive) in assay [4] and 0.00508 (inactive) in assay [6]. Besides, in assay [5], the NADPH fluorescence slope was -2.1e-05 (inactive).
In the case of `O=C(NCCN1CCOCC1)C1CC(=O)N(c2ccc(F)c(Cl)c2)C1` (centres undefined), the cell count in assay [1] is 353. In addition, the inhibition in assay [1] is -4.7% (inactive); in assay [3], -63.7% (inactive); in assay [7], 10.9% (inactive); in assay [8], 10.3% (inactive). For the same compound, the inhibition of aggregation in assay [2] is 21.8% (inactive). The nuclei count amounted to 76.2% in assay [2] and 120% in assay [3]. Besides, the fluorescence slope was -0.554 (inactive) in assay [4] and 0.00645 (inactive) in assay [6]. The NADPH fluorescence slope in assay [5] is -3.9e-05 (inactive).
In the case of `Cc1cc(NC(=O)c2ccc3nc(-c4ccccc4)c(-c4ccccc4)nc3c2)no1`, in assay [1], the cell count worked out at 536. Also, the inhibition in assay [1] is -0.9% (inactive); in assay [3] it was -66.9% (inactive); in assay [7] it was -16% (inactive); in assay [8], -16.7% (inactive). For the same compound, in assay [2], the inhibition of aggregation is -14.8% (inactive). In addition, the nuclei count in assay [2] came out at 102%; in assay [3], 106%. In addition, the fluorescence slope in assay [4] is -0.463 (inactive); in assay [6], 0.00551 (inactive). For the same compound, the NADPH fluorescence slope in assay [5] is -2.8e-05 (inactive).
Take `COCCn1c(SCC(=O)c2ccccc2)nc2c(c1=O)SC(C)C2` (centres undefined): the cell count in assay [1] worked out at 232. Further, the inhibition in assay [1] is 7.3% (inactive); in assay [3], -17.9% (inactive); in assay [7], 1.47% (inactive); in assay [8], 7.51% (inactive). In addition, the inhibition of aggregation in assay [2] is -6.9% (inactive). Further, the nuclei count turned out to be 101% in assay [2] and 99.1% in assay [3]. The fluorescence slope is -0.45 (inactive) in assay [4] and 0.00738 (inactive) in assay [6]. Moreover, the NADPH fluorescence slope in assay [5] was -0.000101 (inactive).
As for `O=C(NC1CCCC1)c1ccc(S(=O)(=O)N2CCCC2)cc1`, the cell count in assay [1] was 452. In addition, the inhibition in assay [1] is -8% (inactive); in assay [3] it was -93.7% (inactive); in assay [7] it was -19.5% (inactive); in assay [8], -26.9% (inactive). Besides, in assay [2], the inhibition of aggregation was 1.5% (inactive). Also, the nuclei count in assay [2] turned out to be 104%; in assay [3] it was 120%. Further, the values for the fluorescence slope in assay [4] and in assay [6] were -0.344 (inactive) and 0.0102 (inactive), respectively. Moreover, in assay [5], the NADPH fluorescence slope was -1.7e-05 (inactive).
